From publication PMC7758886 (ACS Omega, 2020) come the findings set out here.

The subject of assay [1] is endogenous β-AR (HEK293 cells). The assay is described as follows: Single-cell FRET microscopy of isoprenaline-stimulated cAMP production. The format is cell-based. Conditions: 3 nM isoprenaline, continuous. The gist of the method:
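HEK293 cells co-transfected (Effectene) with receptor and Epac-SH187 cAMP FRET sensor; medium changed 16 h post-transfection, reseeded on PLL-coated coverslips, imaged 36–48 h post-transfection. One cell per coverslip, continuously perfused with FRET buffer (HEPES, pH 7.35) and/or ligand. FRET = corrected YFP/CFP ratio, normalized to baseline; cAMP rise lowers FRET. Traces averaged over eight cells from 3 days.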
On the technique in general: Cyclic AMP is a second messenger, typically raised through Gs and lowered through Gi signalling.

Assay [2] concerns β1 adrenergic receptor (β1AR). In words: Epac-S^H187 FRET cAMP production. As to conditions: HEK293, Epac-S^H187 sensor; at least three individual experiments. Format: cell-based.
Assay [3] has as its system α1A adrenergic receptor (α1AAR). In words: FRET-based Gαq activation, α1A adrenergic receptor. The format is cell-based. As to conditions: HEK293, 96-well.
Assay [4] concerns CXCR4. The assay is described as follows: FRET-based Gαi2 activation, 96-well plate, CXCR4. The format is cell-based. Conditions: HEK293, Gαi2 FRET sensor, ± SD, three to four independent plate reader experiments.
The target of assay [5] is CmorAlstRC ΔN-term mutant (Carausius morosus).
Assay [6] concerns the target Carausius morosus allatostatin-C receptor with C-terminal EYFP (CmorAlstRC-EYFP) (Carausius morosus). The assay is described as follows: FRET or BRET.

For `CC(C)NCC(O)c1ccc(O)c(O)c1` (centres unmarked) [Iso, isoprenaline], in assay [1], the “FRET response, cAMP production” value is “sharp decrease in FRET”.

For the compound `NC[C@H](O)c1ccc(O)c(O)c1` [NE, Norepinephrine], the “change in FRET signal (cAMP production)” value in assay [2] was “decreased the FRET response (increased the cAMP level) in a NE concentration-dependent manner”. In assay [3], the “Gαq FRET sensor activation” value is “induced a concentration-dependent FRET decrease in the Gαq sensor”.

On to “CXCL12: agonist of CXCR4, positive control for Gαi2 activation”, for which the “pEC50, Gαi2 activation” value in assay [4] amounted to 9.49 ± 0.1.

For “Drosophila melanogaster pGlu AST-C peptide (DmelASTC)”, in assay [5], the pEC50 of Gαi2 FRET sensor activation by DmelASTC, ΔN-term mutant, 96-well plates worked out at 8.47.

In the case of “human Gαi2-ECFP (from UniProt P04899 1-355) (natural protein)”, in assay [6], the pEC50 of AST-C for the FRET change between CmorAlstRC-EYFP and Gαi2-ECFP was 8.84; the tau of association (apparent, with 1 μM AST-C) was determined as 227 ms; the tau of dissociation (apparent, wash-off of 1 μM AST-C) amounted to 3.8 s.
